In the library only some 3.8% were active in any assay of this set; here they are far more common.
CSC inhib: cancer stem cell inhibition | cancer stem cell-like cells viability, luminescence | inhibition, % at 7.5 µM | 300,000 compounds, 1.1% hits; in the data active means inhibition above about 75%; tested in HMLE shEcad cells
MC4R antagonist: blocks human MC4R cAMP signaling | MC4R-expressing cells, MTII-stimulated cAMP, LANCE TR-FRET | inhibition, % at 6.5 µM | 360,000 compounds, 0.48% hits | AID 540295;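 active means inhibition above its plate's cutoff, the mean of tested wells on that plate plus 3 SD, cut at about 29% in these data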
Target sequence (P32245 whole entry, looked up): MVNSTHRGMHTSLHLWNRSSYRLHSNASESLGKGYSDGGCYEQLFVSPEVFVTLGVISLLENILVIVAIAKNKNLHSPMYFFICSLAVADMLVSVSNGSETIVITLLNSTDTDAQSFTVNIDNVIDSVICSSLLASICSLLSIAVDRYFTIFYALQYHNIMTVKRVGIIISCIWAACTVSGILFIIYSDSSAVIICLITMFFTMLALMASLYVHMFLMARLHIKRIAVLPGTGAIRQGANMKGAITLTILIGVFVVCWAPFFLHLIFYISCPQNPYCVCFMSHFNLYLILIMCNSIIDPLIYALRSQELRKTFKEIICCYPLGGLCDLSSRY
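Assay system: U2OS cells stably expressing human melanocortin 4 receptor (MC4R) / Dosing: 6.5 µM / Timing: compound 30 min, challenge 1 h, detection 1 h / Measured by: Eu-cAMP/anti-cAMP TR-FRET, emission 671 nm / Replicates: singlicate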
MC4R barr agon: activates human MC4R beta-arrestin recruitment. U2OS MC4R beta-arrestin complementation, luminescence; percent of melanotan II response, DMSO zero. activation, % at 8.9 µM. 360,000 compounds, 0.98% hits;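 active means activation above a per-plate cutoff, the mean activation of sample wells on that plate plus 3 SD, cut at about 8% in these data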
Beta cell apopt: beta cell apoptosis inhibition; 300,000 compounds, 0.8% hits; protection from apoptosis, % (no concentration beside the values); INS-1E cytokine-induced death, ATP luminescence, 48 h; percent of positive-control rescue, neutral wells zero;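 active means Every replicate reaches about 75%, or at least half do and their mean reaches it too, limit read from the data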;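 further: higher means more ATP so stronger rescue from cytokine killing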
TMEM16A inh: inhibitors of mouse TMEM16A calcium-activated chloride channel | Q8BHY3 | HEK293 TMEM16A/YFP iodide influx fluorescence, ionomycin | normalized B-score (activity score, 25-100; higher = stronger inhibition) at 10 µM | 310,000 compounds, 1.2% hits | AID 588511;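 active means ratio plate-corrected score three or more library SD toward inhibition, starting fluorescence score within five deviations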;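 further: score derived from kinetic fluorescence span divided by baseline fluorescence per well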
TMEM16A act: mouse TMEM16A channel activation, primary screen; Q8BHY3; HEK293 TMEM16A/YFP-H148Q/I152L, iodide quench fluorescence; active compounds read low; B-score at 10 µM; 340,000 compounds, 0.3% hits; AID 623877;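 active means fluorescence-ratio B-score plate-corrected deviation score at least 3 library SD below zero, with starting fluorescence score within 5 deviations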;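 further: channel opened by trigger with iodide after compound preincubation; score built on the fluorescence ratio of max minus min over baseline; more negative score means more quench and so TMEM16A activation or potentiation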
cAMP nonselect: U2OS forskolin cAMP inhibition counter-screen. shares compounds with MC4R antagonist. parental U2OS, LANCE TR-FRET. inhibition, % at 6.5 µM. 1,600 compounds, 26% hits. AID 602193;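 active means mean inhibition over triplicates above the low-control well mean plus 3 SD, set per campaign, cut at about 13% in these data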;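 further: signal is single emission at 671 nm which falls as cellular cAMP rises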
MC4R cAMP antag: human MC4R cAMP antagonism confirmation; inhibition, % at 6.5 µM; MC4R-expressing cells, MTII-stimulated cAMP, TR-FRET; 1,600 compounds, 27% hits; shares compounds with MC4R antagonist; in the data active means inhibition above about 29%
Each line names hits and unclear results; the compound was inactive in the other large screens (follow-up assays come after a bar, where shown).

C[C@H](CO)N1C[C@H](C)[C@@H](CN(C)C(=O)NC2CCCCC2)Oc2c(NC(=O)Nc3ccc(C(F)(F)F)cc3)cccc2C1=O	MC4R antagonist 29.9, Beta cell apopt inconclusive (no result: CSC inhib, TMEM16A inh) | cAMP nonselect inactive | MC4R cAMP antag inactive
COc1ccc(CN2C[C@]3(CO)O[C@@H](CO)C[C@@H]3S2(=O)=O)cc1	none (no result: CSC inhib, Beta cell apopt, TMEM16A inh, TMEM16A act)
Cc1ccc(C)c(S(=O)(=O)N2CCN(C(=O)c3n[nH]c(=O)c4ccccc34)CC2)c1	none (no result: TMEM16A inh)
CCCOc1ccc(C2CC(=O)Nc3cc(OC)c(OC)cc32)cc1 (stereo unspecified)	none
CC1CCCC(NC(=O)CN(C)CC(=O)Nc2cccc(F)c2)C1C (stereo unspecified)	none (no result: CSC inhib, TMEM16A inh)
COc1ccc(CNC(=O)CCN2C(=O)c3ccncc3C2=O)cc1OC	MC4R antagonist 33.5 | cAMP nonselect inactive | MC4R cAMP antag inactive
COc1ccc(Oc2c(Cl)cnn(-c3ccc(F)cc3)c2=O)cc1	MC4R antagonist 58 | cAMP nonselect 40 | MC4R cAMP antag 73
Nc1nn(-c2ccccc2)c(N)c1N=Nc1ccc2c(c1)OCO2	none
O=C(COC(=O)COc1cccc(F)c1)NCCC1=CCCCC1	none
Cc1ccc2[nH]c(O)c(N=NC(=O)c3ccc(NS(=O)(=O)c4cccs4)cc3)c2c1	MC4R antagonist 34 | cAMP nonselect inactive | MC4R cAMP antag inactive
Cc1ccc([C@H]2C(C#N)=C(N)Oc3cc(C)oc(=O)c32)o1	MC4R antagonist 30, TMEM16A act -4.6 (no result: CSC inhib) | cAMP nonselect inactive | MC4R cAMP antag inactive
CCOC(=O)C1CCCN(C(=O)c2ccc(OC)c([N+](=O)[O-])c2)C1 (stereo unspecified)	none (no result: Beta cell apopt)
O=C(COC(=O)CNC(=O)c1cccc(F)c1)NCCC1=CCCCC1	MC4R antagonist 29 | cAMP nonselect 18 | MC4R cAMP antag 40
COc1ccc(-c2nnc3sc(CN4C(=O)c5ccccc5C4=O)nn23)cc1	none
CCCCOc1ccc(C(NC(=O)OCC)NC(=O)OCC)cc1	MC4R antagonist 28.6 (no result: Beta cell apopt) | cAMP nonselect inactive | MC4R cAMP antag inactive
CCCCCCCNC(=O)C1(CC2CC(c3ccc(Cl)cc3)=NO2)CCN(C(=O)C2(C)CC2)CC1 (stereo unspecified)	none
O=C(CCl)c1ccc2c(c1)CCN2C(=O)C1CCCCC1	MC4R antagonist 30 | cAMP nonselect inactive | MC4R cAMP antag inactive
Cc1ccc(COc2ccc(-c3nnco3)cc2)cc1	none
O=C(N/N=C/c1cc([N+](=O)[O-])ccc1Cl)c1cc(-c2ccccc2)nc2ccccc12	none
Cc1ccc(NC(=O)NC2CCCCCCC2)cc1C	none
CCOC(=O)C1(CC2CCCCO2)CCN(C(=O)Nc2ccc(C(=O)OC)cc2)CC1 (stereo unspecified)	none
Cc1ccc(-c2nnc(Nc3ccc4c(c3)OCO4)c3ccccc23)cc1S(N)(=O)=O	MC4R antagonist 33 | cAMP nonselect inactive | MC4R cAMP antag inactive
Cc1ccc(NC(=O)Cn2cnc3c(NCc4ccccc4)ncnc32)cc1C	none (no result: CSC inhib, Beta cell apopt, TMEM16A inh, TMEM16A act)
Cc1cc(C)nc(NS(=O)(=O)c2ccc(NC(=O)Cc3ccccc3)cc2)n1	MC4R antagonist 35 (no result: Beta cell apopt) | cAMP nonselect inactive | MC4R cAMP antag inactive
CCCN1CCC(=O)NC1=S	none (no result: CSC inhib, Beta cell apopt, TMEM16A inh)
COc1ccc(-c2csc3ncnc(N4CCN(c5ccccc5Cl)CC4)c23)cc1	MC4R antagonist 29 | cAMP nonselect inactive | MC4R cAMP antag 29
Cc1ccc(O)c(NC(=O)c2noc3c2CCCCC3)c1	MC4R antagonist 31 | cAMP nonselect inactive | MC4R cAMP antag inactive
OCc1ccc(-c2cccc3nccn23)cc1	none (no result: CSC inhib, Beta cell apopt, TMEM16A inh, TMEM16A act)
CN(C)S(=O)(=O)c1cccc(NC(=O)CCc2nc3cc(S(=O)(=O)N4CCOCC4)ccc3n2C)c1	none
Cc1cc(NC(=O)CSc2nc(-c3ccccc3)c(C#N)c(=O)[nH]2)no1	MC4R antagonist 35 (no result: CSC inhib, Beta cell apopt) | cAMP nonselect 26 | MC4R cAMP antag 50
CCOc1ccc(NC(=O)CCN2C(=O)c3cccc([N+](=O)[O-])c3C2=O)cc1	MC4R antagonist 32.9 | cAMP nonselect inactive | MC4R cAMP antag inactive
COc1ccc(CCC(=O)N2CCN(S(=O)(=O)c3cccs3)CC2)cc1	none (no result: CSC inhib, Beta cell apopt, TMEM16A inh)
O=C(CC(O)c1ccccc1)Nc1ccccn1 (stereo unspecified)	none (no result: CSC inhib, Beta cell apopt, TMEM16A inh)
CS(=O)(=O)Cc1cccc(C(=O)NC2CCSc3ccccc32)c1 (stereo unspecified)	MC4R antagonist 32 | cAMP nonselect inactive | MC4R cAMP antag inactive
COc1ccc(C2=Nn3c(nnc3-c3ccccc3F)SC2)cc1OC1CCOC1 (stereo unspecified)	none (no result: TMEM16A inh)
C=C1CC2(OC1=O)c1ccccc1CCc1ccccc12	MC4R antagonist 32 (no result: CSC inhib, Beta cell apopt, TMEM16A inh) | cAMP nonselect 39 | MC4R cAMP antag inactive
CCOc1ccc(N2C(=O)C3C(c4ccccc4F)NN(C(=O)c4ccc(C)cc4)C3C2=O)cc1 (stereo unspecified)	MC4R antagonist 30.5 | cAMP nonselect inactive | MC4R cAMP antag inactive
c1cc(C(c2nnnn2C2CCCCC2)N2CCN3CCCC3C2)ccn1 (stereo unspecified)	none
C/C(=N\NC(=O)c1ccc(Cl)c(Cl)c1)c1ccccn1	CSC inhib 81, MC4R antagonist 29, Beta cell apopt 93 | cAMP nonselect 20 | MC4R cAMP antag inactive
CC(C)N(c1ccccc1)c1ccc(NC(=O)COC(=O)CCN2C(=O)c3cccc([N+](=O)[O-])c3C2=O)cc1	MC4R antagonist 35.9 | cAMP nonselect inactive | MC4R cAMP antag inactive
CCCCNC(=O)C1(C)CCCCCN1Cc1cccc2c(OC)cc(C(=O)OCC)cc12 (stereo unspecified)	MC4R antagonist 30 (no result: CSC inhib, Beta cell apopt, TMEM16A inh, TMEM16A act) | cAMP nonselect inactive | MC4R cAMP antag inactive
CC(C)Cc1ccc(-c2cc3nc(NCCc4ccc(S(N)(=O)=O)cc4)ccn3n2)cc1	MC4R antagonist 28.8 (no result: CSC inhib, Beta cell apopt, TMEM16A inh, TMEM16A act) | cAMP nonselect inactive | MC4R cAMP antag inactive
Cc1cccc(C(=O)Nc2nnc(S(=O)(=O)N3CCC(C)CC3)s2)c1	MC4R antagonist 50.0 | cAMP nonselect inactive | MC4R cAMP antag inactive
COc1ccc(-c2nn(-c3ccccc3)cc2C(=O)Nc2ccc(C(=O)O)cc2)cc1OC	none (no result: CSC inhib)
Cc1coc2cc3oc(=O)c(CC(=O)N(C)CC(=O)O)c(C)c3cc12	MC4R antagonist 29 | cAMP nonselect 19 | MC4R cAMP antag inactive

Screening results from PubChem BioAssay.
